In ChEMBL document CHEMBL4304743, “Discovery of ( E)- N1-(3-Fluorophenyl)- N3-(3-(2-(pyridin-2-yl)vinyl)-1 H-indazol-6-yl)malonamide (CHMFL-KIT-033) as a Novel c-KIT T670I Mutant Selective Kinase Inhibitor for Gastrointestinal Stromal Tumors (GISTs)” (J Med Chem, 2019):
Calls of active or inactive are those of the source. The calls are words filed in the database; no cut-off is given here.

Assays:
[1] = Antiproliferative activity against human GIST48B cells incubated for 72 hrs by CCK8 assay; assay type: functional
Outline: (§1)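 Adherent GIST cells seeded at 1.5-5 × 10^4 cells/mL and left overnight at 37 °C, 5% CO2. Medium then replaced with medium holding serial compound dilutions; 72 h incubation. Viability by CCK-8, absorbance at 450 nm, normalized to DMSO control; GI50 from dose-response fit.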

[2] = test system: Mast/stem cell growth factor receptor Kit (Homo sapiens), P10721 [V559G]; experiment: Inhibition of TEL fused c-KIT V559G mutant (unknown origin) transfected in mouse BAF3 cells assessed as growth inhibition after 72 hrs by CCK8 assay; assay type: cell-based
Outline: (§2)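 Tel-c-KIT-transformed BaF3 lines (IL-3 independent) kept in RPMI 1640 with 10% FBS, 2% L-glutamine and pen/strep. Cells at 1.5 to 5 × 10^4 cells/mL mixed with graded compound and incubated 72 h at 37 °C, 5% CO2. Viability by CCK-8 absorbance at 450 nm, normalized to DMSO. GI50 from dose–response fit.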

[3] = test system: Mast/stem cell growth factor receptor Kit (Homo sapiens), P10721 [D820E]; experiment: Inhibition of TEL fused c-KIT D820E mutant (unknown origin) transfected in mouse BAF3 cells assessed as growth inhibition after 72 hrs by CCK8 assay; assay type: cell-based; outline: as §2
[4] = biological target: Mast/stem cell growth factor receptor Kit (Homo sapiens, UniProt P10721); experiment: Inhibition of wild type TEL fused c-KIT (unknown origin) transfected in mouse BAF3 cells assessed as growth inhibition after 72 hrs by CCK8 assay; assay type: cell-based; conditions: baf3, 72 h
Outline: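 IL-3 independent BaF3 cells stably expressing tel-c-KIT wt or tel-c-KIT T670I, grown in RPMI 1640 with 10% FBS, 2% L-glutamine, 37 °C, 5% CO2. Suspension cells at 1.5 to 5 × 10^4 cells/mL mixed with serial compound dilutions and incubated 72 h. Viability read by CCK-8 absorbance at 450 nm, normalized to DMSO; GI50 from curve fit. Selectivity is wt GI50 over T670I GI50.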

[5] = test system: Mast/stem cell growth factor receptor Kit (Homo sapiens), P10721 [UNDEFINED MUTATION]; conditions: GISTT1, 1 uM
GISTT1 [6] = experiment: Antiproliferative activity against human GISTT1 cells harboring c-KIT 560 to 578 deletion mutant incubated for 72 hrs by CCK8 assay; assay type: functional; conditions: GISTT1, 72 h; outline: as §1
[7] = Antitumor activity against human GIST5R cells xenografted in nude mouse assessed as tumor weight at 100 mg/kg, po administered […] via gavage for 28 days (reference value: 0.59g); assay type: functional
Outline: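 Female nu/nu mice (5 weeks old) given subcutaneous right-flank GIST-5R cells in Matrigel. Dosing began at tumors of 200-400 mm3; randomized, 4 mice per group. Daily oral dosing (QD) at 25, 50 or 100 mg/kg in 0.5% methylcellulose/0.4% Tween80, or vehicle alone, for 28 days. Body weight and tumor volume, (W²×L)/2, measured daily; mean±SEM.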

[8] = Antiproliferative activity against human GIST5R cells harboring c-KIT 560 to 578 deletion/T670I double mutant incubated for 72 hrs by CCK8 assay; assay type: functional; outline: as §1
[9] = test system: Mast/stem cell growth factor receptor Kit (Homo sapiens), P10721 [UNDEFINED MUTATION]; conditions: GISTT1, 1 uM; remark: listed apart in the source
[10] = test system: Mast/stem cell growth factor receptor Kit (Homo sapiens), P10721 [V654A]; experiment: Inhibition of TEL fused c-KIT V654A mutant (unknown origin) transfected in mouse BAF3 cells assessed as growth inhibition after 72 hrs by CCK8 assay; assay type: cell-based; outline: as §2
GIST882 = experiment: Antiproliferative activity against human GIST882 cells harboring c-KIT K642E mutant incubated for 72 hrs by CCK8 assay; assay type: functional; conditions: GIST882, 72 h; outline: as §1
[11] = test system: Mast/stem cell growth factor receptor Kit (Homo sapiens), P10721 [V559A]; experiment: Inhibition of TEL fused c-KIT V559A mutant (unknown origin) transfected in mouse BAF3 cells assessed as growth inhibition after 72 hrs by CCK8 assay; assay type: cell-based; outline: as §2
[12] = test system: Mast/stem cell growth factor receptor Kit (Homo sapiens), P10721 [UNDEFINED MUTATION]; conditions: 1 uM
GISTT1 [13] = experiment: Antiproliferative activity against human GISTT1 cells harboring c-KIT 560 to 578 deletion/T670I double mutant incubated for 72 hrs by CCK8 assay; assay type: functional; conditions: GISTT1, 72 h; outline: as §1
[14] = test system: Mast/stem cell growth factor receptor Kit (Homo sapiens), P10721 [L576P]; experiment: Inhibition of TEL fused c-KIT L576P mutant (unknown origin) transfected in mouse BAF3 cells assessed as growth inhibition after 72 hrs by CCK8 assay; assay type: cell-based; outline: as §2
Sequence of Mast/stem cell growth factor receptor Kit (Homo sapiens), P10721 [L576P] (P10721 whole entry L576P, the tested form may be a part): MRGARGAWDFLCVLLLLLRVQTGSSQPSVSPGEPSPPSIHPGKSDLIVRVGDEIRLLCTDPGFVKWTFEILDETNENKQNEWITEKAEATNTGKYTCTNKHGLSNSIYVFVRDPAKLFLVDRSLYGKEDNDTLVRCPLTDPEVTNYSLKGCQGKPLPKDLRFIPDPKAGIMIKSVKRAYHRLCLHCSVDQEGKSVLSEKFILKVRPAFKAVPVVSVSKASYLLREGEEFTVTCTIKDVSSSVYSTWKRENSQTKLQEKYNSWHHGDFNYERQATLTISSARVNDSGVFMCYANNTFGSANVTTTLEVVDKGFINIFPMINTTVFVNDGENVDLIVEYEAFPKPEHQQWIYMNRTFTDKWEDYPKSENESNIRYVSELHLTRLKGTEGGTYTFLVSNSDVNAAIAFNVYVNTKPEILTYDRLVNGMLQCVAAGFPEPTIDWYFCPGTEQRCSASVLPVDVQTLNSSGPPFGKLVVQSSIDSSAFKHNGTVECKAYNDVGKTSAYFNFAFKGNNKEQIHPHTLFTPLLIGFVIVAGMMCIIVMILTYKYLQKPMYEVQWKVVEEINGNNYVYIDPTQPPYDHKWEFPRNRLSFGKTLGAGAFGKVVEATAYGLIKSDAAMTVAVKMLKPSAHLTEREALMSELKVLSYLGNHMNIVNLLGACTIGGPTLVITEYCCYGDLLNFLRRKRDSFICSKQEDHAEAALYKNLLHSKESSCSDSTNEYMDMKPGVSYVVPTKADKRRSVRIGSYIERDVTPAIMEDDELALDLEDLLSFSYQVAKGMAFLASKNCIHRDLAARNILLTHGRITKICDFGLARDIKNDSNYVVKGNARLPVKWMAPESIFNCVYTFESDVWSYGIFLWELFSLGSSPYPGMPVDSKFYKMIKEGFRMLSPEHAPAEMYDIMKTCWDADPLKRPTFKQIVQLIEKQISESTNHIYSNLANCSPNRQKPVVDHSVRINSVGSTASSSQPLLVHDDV

Sequence of Mast/stem cell growth factor receptor Kit (Homo sapiens), P10721 [UNDEFINED MUTATION] (P10721 whole entry, looked up, stated change not applied, the tested form may be a part): as the sequence (P10721 whole entry L576P, the tested form may be a part) above, with P576L counted along it
Sequence of Mast/stem cell growth factor receptor Kit (Homo sapiens), P10721 [D820E] (P10721 whole entry D820E, the tested form may be a part): as the sequence (P10721 whole entry L576P, the tested form may be a part) above, with P576L, D820E counted along it
Sequence of Mast/stem cell growth factor receptor Kit (Homo sapiens), P10721 [V654A] (P10721 whole entry V654A, the tested form may be a part): as the sequence (P10721 whole entry L576P, the tested form may be a part) above, with P576L, V654A counted along it
Sequence of Mast/stem cell growth factor receptor Kit (Homo sapiens), P10721 [V559G] (P10721 whole entry V559G, the tested form may be a part): as the sequence (P10721 whole entry L576P, the tested form may be a part) above, with V559G, P576L counted along it
Sequence of Mast/stem cell growth factor receptor Kit (Homo sapiens), P10721 [V559A] (P10721 whole entry V559A, the tested form may be a part): as the sequence (P10721 whole entry L576P, the tested form may be a part) above, with V559A, P576L counted along it
Sequence of Mast/stem cell growth factor receptor Kit (P10721 whole entry, the tested form may be a part): as the sequence (P10721 whole entry L576P, the tested form may be a part) above, with P576L counted along it

## Cc1ccc(NC(=O)c2ccc(CN3CCN(C)CC3)cc2)cc1Nc1nccc(-c2cccnc2)n1 [IMATINIB]
[1]
  GI50: > 10000 nM
[2]
  GI50: 1 nM
[3]
  GI50: 267 nM
[4]
  GI50: 364 nM
[5]
  inhibition: inactive
GISTT1 [6]
  GI50: 26 nM
[7]
  Activity: 0.41 g
[8]
  GI50: > 10000 nM
[9]
  inhibition: inactive
[10]
  GI50: 2300 nM
GIST882
  GI50: 58 nM
[11]
  GI50: 5 nM
[12]
  inhibition: inactive
GISTT1 [13]
  GI50: > 10000 nM
[14]
  GI50: 115 nM
